Measured values taken from ChEMBL document CHEMBL3045034, “Diterpenes from Salvia broussonetii transformed roots and their insecticidal activity” (J Agric Food Chem, 2005).
≈ marks a conversion by molar mass, not a printed value. Calls of active or inactive are those of the source. The calls are words filed in the database; no cut-off is given here.

Tests used:
Spodoptera littoralis [1] = test: Antifeedant activity against L6 larvae Spodoptera littoralis compound injected orally relative to control; format: functional, organism-based
[2] = system: Leptinotarsa decemlineata; test: Antifeedant activity against adult Leptinotarsa decemlineata in host plant assessed as feeding inhibition; format: functional, organism-based
Method in brief: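 Choice feeding assay with adult beetles. Percent feeding inhibition was calculated. Compounds giving over 50% inhibition went on to a dose-response test, and EC50 (dose for 50% feeding reduction, µg/cm2) was derived by linear regression of % inhibition on log dose.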

Spodoptera littoralis [3] = test: Effect on ingestion in L6 larvae Spodoptera littoralis assessed as consumption compound injected orally relative to control; format: functional
Spodoptera littoralis [4] = test: Effect on weight gain in L6 larvae Spodoptera littoralis assessed as biomass compound injected orally relative to control; format: functional
[5] = system: Leptinotarsa decemlineata; test: Mortality in adult Leptinotarsa decemlineata in host plant measured after 72 hr; format: functional; design: concentration or dose not given beside the values
Method in brief: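 Test compounds in DMSO (10 µg/insect) were injected into the hemolymph of 20 adult beetles. Mortality was recorded for up to 3 days (72 h), analysed with contingency tables and corrected by Abbott's method.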

[6] = Cytotoxicity in mammalian Cricetulus griseus CHO (Chinese hamster ovary) cells measured after 48 hr by MTT assay; details: read-out: LD50

Structure (SMILES) | Activity (Spodoptera littoralis [1]) | EC50 [2] [microg/cm2] | Activity (Spodoptera littoralis [3]) [%] | Activity (Spodoptera littoralis [4]) [%] | mortality [5] [%] | CC50 at 48 h [6] [µg/mL]
CC(C)c1cc2c(c(O)c1O)[C@@]1(C)CCCC(C)(C)[C@@H]1CC2=O [DEMETHYLCRYPTOJAPONOL] | inactive | > 100 | 103 | 105 | 43 | 36 (≈ 114 µM)
COc1c(C(C)C)cc2c(c1O)[C@@]1(C)CCCC(C)(C)[C@@H]1CC2 | inactive | 10.2 | 91 | 102 | 14 | > 100
COc1c(O)c2c(c(O)c1C(C)C)C(=O)C[C@H]1C(C)(C)CCC[C@]21C [INUROYLEANOL] | inactive | > 100 | 119 | 106 | 0 | 
CC(C)c1cc2c(c(O)c1O)C[C@@]13CCCC(C)(C)[C@@H]1C[C@@H]2O3 [BRUSSONOL] |  | > 100 |  |  | 7 | 50.6 (≈ 160 µM)
CC(C)c1cc2c(c(O)c1O)[C@@]1(C)CCCC(C)(C)[C@@H]1[C@@H](O)C2=O [6-ALPHA-HYDROXYDEMETHYL-CRYPTOJAPONOL] | inactive |  |  |  |  | > 100
CC(C)c1cc2c(c(O)c1O)[C@@]1(C)CCCC(C)(C)C1=C(O)C2=O [14-DEOXYCOLEON U] | inactive | 1.8 | 107 | 99 | 29 | > 100
